Laboratory results published in ChEMBL document CHEMBL3124890, “SAR studies on trisubstituted benzimidazoles as inhibitors of Mtb FtsZ for the development of novel antitubercular agents” (J Med Chem, 2013).
Values after ≈ are worked out from the molar mass of the structure shown. Active and inactive are the calls of the source. No cut-off for these calls is given here.

How the values were obtained:
[1] = target: T1, Cell division protein FtsZ (Mycobacterium tuberculosis) (UniProt P9WN95); experiment: Inhibition of Mycobacterium tuberculosis FtsZ polymerization expressed in Escherichia coli BL21 (DE3) using GTP as substrate assessed as reduction in density and population of FtsZ polymers at 40 to 80 uM by transmission electron microscopy
T1 sequence (whole entry): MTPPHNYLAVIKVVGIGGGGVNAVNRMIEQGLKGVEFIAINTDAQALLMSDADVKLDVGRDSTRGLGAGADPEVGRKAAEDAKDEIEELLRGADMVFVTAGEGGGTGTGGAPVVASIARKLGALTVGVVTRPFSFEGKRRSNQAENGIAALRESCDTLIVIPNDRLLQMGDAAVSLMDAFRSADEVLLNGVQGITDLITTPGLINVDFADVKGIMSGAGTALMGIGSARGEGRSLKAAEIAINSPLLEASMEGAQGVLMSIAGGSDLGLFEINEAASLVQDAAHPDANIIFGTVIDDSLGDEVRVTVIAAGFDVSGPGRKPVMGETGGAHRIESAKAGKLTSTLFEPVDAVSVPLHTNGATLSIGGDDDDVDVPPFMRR
Outline: (§1)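 His-tagged Mtb FtsZ (pET15b, BL21(DE3), Ni-NTA purified) at 5 µM in 50 mM MES, 5 mM MgCl₂, 100 mM KCl, pH 6.5 was preincubated 15 min on ice with 40 or 80 µM compound (ethanol stock). GTP was added to 25 µM and samples were held at 37 °C for 30 min, then diluted 2×, stained with 1% uranyl acetate, and imaged by TEM.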

[2] = target: T1, Cell division protein FtsZ (Mycobacterium tuberculosis); experiment: Inhibition of Mycobacterium tuberculosis FtsZ polymerization expressed in Escherichia coli BL21 (DE3) using GTP as substrate by spectrofluorimetric analysis
[3] = tested on: Mycobacterium tuberculosis; experiment: […]; format: functional
Outline: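 Strains were grown at 37 °C in 7H9 Middlebrook broth with 10% OADC, 0.05% Tween and 0.2% glycerol. Compounds were dissolved in DMSO and serially diluted 2-fold, then bacteria were added. Plates were incubated 6 days at 37 °C, then 24 h more with Alamar Blue. MIC was the lowest concentration (μg/mL) that prevented the colour change. Run in triplicate.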

Vero = experiment: Cytotoxicity against Vero cells after 3 days by Alamar Blue assay; format: cell-based; settings: Chlorocebus sabaeus, 72 h
Outline: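 Vero (African green monkey kidney epithelial) cells were grown without CO₂ in L15 with antibiotics and heat-inactivated calf serum. Cells in medium with 2X Alamar Blue were added at 1.3×10^4 cells/well to 2-fold serial drug dilutions. Plates were incubated 3 days at 37 °C, and IC50 was calculated per the manufacturer's directions.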

[4] = target: T1, Cell division protein FtsZ (Mycobacterium tuberculosis); experiment: Inhibition of Mycobacterium tuberculosis FtsZ polymerization expressed in Escherichia coli BL21 (DE3) using GTP as substrate assessed as disassembly of FtsZ at 40 to 80 uM by transmission electron microscopy
Outline: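 His-tagged Mtb FtsZ (pET15b, BL21(DE3), Ni-NTA purified, Bradford-quantified) at 5 µM in 50 mM MES, 5 mM MgCl₂, 100 mM KCl, pH 6.5 was polymerized with 25 µM GTP at 37 °C for 30 min. Compound (40 or 80 µM, ethanol stock) was then added for 5 min more. Samples were diluted 2×, negatively stained with 1% uranyl acetate, and imaged by TEM.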

[5] = target: T1, Cell division protein FtsZ (Mycobacterium tuberculosis); experiment: Inhibition of Mycobacterium tuberculosis FtsZ polymerization expressed in Escherichia coli BL21 (DE3) using GTP as substrate assessed as reduction in aggregate formation at 40 to 80 uM by transmission electron microscopy; outline: as §1
[6] = target: T1, Cell division protein FtsZ (Mycobacterium tuberculosis); experiment: Inhibition of Mycobacterium tuberculosis FtsZ polymerization expressed in Escherichia coli BL21 (DE3) using GTP as substrate assessed as reduction in protofilaments at 40 to 80 uM by transmission electron microscopy; outline: as §1

| SMILES | inhibition [1] | inhibition [2] | MIC ([3]; H37Rv, 144 h) | MIC ([3]; W210, 144 h) | IC50 (Vero) | inhibition [4] | inhibition [5] | inhibition [6] |
| --- | --- | --- | --- | --- | --- | --- | --- | --- |
| CCCCOC(=O)Nc1cc2nc(C3CCCCC3)[nH]c2cc1N(C)C | Active | Dose-dependent effect | 0.06 µg/mL (≈ 0.167 µM) | 0.06 µg/mL (≈ 0.167 µM) | > 100 µg/mL | Active | Active | Active |
| CCc1ccc(C(=O)Nc2cc3nc(C4CCCCC4)[nH]c3cc2N(C)C)cc1 |  | Dose-dependent effect | 0.16 µg/mL (≈ 0.41 µM) | 0.16 µg/mL (≈ 0.41 µM) | > 100 µg/mL |  |  |  |
| CN(C)c1cc2[nH]c(C3CCCCC3)nc2cc1NC(=O)OCC(F)(F)F |  | Dose-dependent effect | 0.63 µg/mL (≈ 1.64 µM) |  | > 100 µg/mL |  |  |  |
| CCCC(C)OC(=O)Nc1cc2nc(C3CCCCC3)[nH]c2cc1N(CC)CC (stereo unspecified) |  |  | > 50 µg/mL |  | > 100 µg/mL |  |  |  |
| CCCCNC(=O)Nc1cc2nc(C3CCCCC3)[nH]c2cc1N(C)C |  |  | 6.25 µg/mL (≈ 17.5 µM) |  | > 100 µg/mL |  |  |  |
| CCN(CC)c1cc2[nH]c(C3CCCCC3)nc2cc1NC(=O)c1ccc(C)cc1 |  |  | 12.5 µg/mL (≈ 30.9 µM) |  | > 100 µg/mL |  |  |  |
